In this test the target is Fluorogen activating protein scFv HL1.1-TO1 (AM2.2, synthetic construct). Put plainly: competition with TO1-2p for soluble AM2.2 – biochemical, soluble FAP, fluorescence competition, artefact control for beta2AR internalization ligand project, dose response (AID 651938). The settings on record: Soluble FAP AM2.2 with TO1-2p fluorogen. The method, boiled down: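 System: soluble purified FAP AM2.2. Medium: cPBS buffer. Compound: serial dilution series, water-diluted DMSO stocks.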

Molecules are shown by their SMILES. pEC50: −log10 of the molar value.

In general, pEC50 refers to −log10 of the EC50, conventionally taken in molar units.

As for `Cc1ccc(S(=O)(=O)N(C)CC(=O)N2CCN(c3ccccn3)CC2)cc1`, the negative-log EC50 (pEC50) was 4.70.

On to `CN(CC(=O)N1CCN(c2ccccn2)CC1)S(=O)(=O)c1ccc(Cl)cc1`, for which the pEC50 is 5.56.

The values are drawn from PubChem BioAssay AID651938 (NMMLSC, 2012).
